Results reported in ChEMBL document CHEMBL3244175, “Experimental antiulcer drugs. 2. 2-Substituted 2,4,5,6-tetrahydro-1,3,4,6,6-pentamethylcyclopenta[c]pyrrole-4-carboxamides” (1977).
Calls of active or inactive are those of the source. The rule behind the calls is not given here.

Key:
[1] = system: Rattus norvegicus; experiment: Antisecretory activity in 5-hrs pyloric ligated rat assessed as pH of gastric contents at 100 mg/kg, po administered 2 hrs prior to pyloric ligation measured after 1 hr (reference value: 1.1 no-unit); type: functional, Stomach
[2] = system: Rattus norvegicus; experiment: Antisecretory activity in 5-hrs pyloric ligated rat assessed as volume of gastric secretion at 50 mg/kg, po administered 2 hrs prior to pyloric ligation measured per 100 gm of tissue (reference value: 4.05 +/- 0.21 ml); type: functional, Stomach
How it was run: (§1)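 Rats given a single po dose (12.5–100 mg/kg) 2 h before a 5-h pyloric ligation. Gastric secretion was assayed for pH, volume (mL/100 g) and total acid output ([…]), with % inhibition relative to controls. Groups had 5–15 rats, with 39 controls. Values are means ± SE from several experiments, and significance versus control was taken at p < 0.05 or 0.01.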

[3] = system: Canis familiaris; experiment: Antisecretory activity in po dosed histamine-stimulated dog assessed as decrease in total acidity of gastric secretions administered 18 and 2 hrs prior to histamine challenge; type: functional, organism-based; conditions: Canis lupus familiaris; Stomach
[4] = molecular target: Histamine H2 receptor (Cavia porcellus) (UniProt P47747); experiment: Inhibition of histamine H2 receptor in guinea pig atria assessed as inhibition of histamine response
Chain of Histamine H2 receptor (Cavia porcellus) (P47747 whole entry): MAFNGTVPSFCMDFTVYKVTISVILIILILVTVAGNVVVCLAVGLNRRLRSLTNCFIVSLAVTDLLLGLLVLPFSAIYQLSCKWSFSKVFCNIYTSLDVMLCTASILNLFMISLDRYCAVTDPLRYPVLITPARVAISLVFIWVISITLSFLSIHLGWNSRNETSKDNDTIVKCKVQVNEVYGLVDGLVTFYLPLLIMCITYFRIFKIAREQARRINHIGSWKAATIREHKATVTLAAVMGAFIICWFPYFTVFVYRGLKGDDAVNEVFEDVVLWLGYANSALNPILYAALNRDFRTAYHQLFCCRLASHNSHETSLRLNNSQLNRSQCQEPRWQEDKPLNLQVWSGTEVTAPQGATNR

[5] = system: Canis familiaris; experiment: Antisecretory activity in histamine-stimulated dog assessed as volume of gastric secretion at 3.1 mg/kg, po administered 18 and 2 hrs prior to histamine challenge measured per 15 mins (reference value: 14.7 ml); type: functional, Canis lupus familiaris, Stomach
[6] = system: Canis familiaris; experiment: Antisecretory activity in po dosed histamine-stimulated dog assessed as increase in pH of gastric secretions administered 18 and 2 hrs prior to histamine challenge; type: functional, organism-based; conditions: Canis lupus familiaris; Stomach
[7] = system: Canis familiaris; experiment: Antisecretory activity in po dosed histamine-stimulated dog assessed as decrease in volume of gastric secretions administered 18 and 2 hrs prior to histamine challenge; type: functional, organism-based; conditions: Canis lupus familiaris; Stomach
[8] = system: Rattus norvegicus; experiment: Antisecretory activity in po dosed 5-hrs pyloric ligated rat assessed as increase in pH of gastric secretions administered 2 hrs prior to pyloric ligation measured after 1 hr; type: functional, organism-based; conditions: Stomach; how it was run: as §1
[9] = system: Canis familiaris; experiment: Antisecretory activity in histamine-stimulated dog assessed as inhibition of total acid output at 3.1 mg/kg, po administered 18 and 2 hrs prior to histamine challenge (reference value: 0%); type: functional; conditions: Canis lupus familiaris
[10] = system: Rattus norvegicus; experiment: Antisecretory activity in 5-hrs pyloric ligated rat assessed as inhibition of total acid output at 50 mg/kg, po administered 2 hrs prior to pyloric ligation (reference value: 0%); type: functional; how it was run: as §1
[11] = system: Canis familiaris; experiment: Antisecretory activity in histamine-stimulated dog assessed as pH of gastric contents at 25 mg/kg, po administered 18 and 2 hrs prior to histamine challenge (reference value: 1 no-unit); type: functional, Canis lupus familiaris, Stomach
[12] = system: Canis familiaris; experiment: Antisecretory activity in histamine-stimulated dog assessed as volume of gastric secretion at 12.5 mg/kg, po administered 18 and 2 hrs prior to histamine challenge measured per 15 mins (reference value: 14.7 ml); type: functional, Canis lupus familiaris, Stomach
[13] = system: Rattus norvegicus; experiment: Antisecretory activity in 5-hrs pyloric ligated rat assessed as pH of gastric contents at 100 mg/kg, po administered 2 hrs prior to pyloric ligation measured after 1 hr (reference value: 1.07 to 1.1 no-unit); type: functional, Stomach
[14] = system: Rattus norvegicus; experiment: Antisecretory activity in po dosed 5-hrs pyloric ligated rat assessed as decrease in total acidity of gastric secretions administered 2 hrs prior to pyloric ligation; type: functional, organism-based; conditions: Stomach; how it was run: as §1
[15] = system: Rattus norvegicus; experiment: Antisecretory activity in 5-hrs pyloric ligated rat assessed as inhibition of total acid output at 12.5 mg/kg, po administered 2 hrs prior to pyloric ligation (reference value: 0%); type: functional; how it was run: as §1
[16] = system: Canis familiaris; experiment: Antisecretory activity in histamine-stimulated dog assessed as volume of gastric secretion at 25 mg/kg, po administered 18 and 2 hrs prior to histamine challenge measured per 15 mins (reference value: 14.7 ml); type: functional, Canis lupus familiaris, Stomach
[17] = system: Rattus norvegicus; experiment: Antisecretory activity in 5-hrs pyloric ligated rat assessed as pH of gastric contents at 50 mg/kg, po administered 2 hrs prior to pyloric ligation measured after 1 hr (reference value: 1.07 +/- 0.01 no-unit); type: functional, Stomach; how it was run: as §1
[18] = system: Canis familiaris; experiment: Antisecretory activity in histamine-stimulated dog assessed as volume of gastric secretion at 6.2 mg/kg, po administered 18 and 2 hrs prior to histamine challenge measured per 15 mins (reference value: 14.7 ml); type: functional, Canis lupus familiaris, Stomach
[19] = system: Rattus norvegicus; experiment: Antisecretory activity in 5-hrs pyloric ligated rat assessed as inhibition of total acid output at 25 mg/kg, po administered 2 hrs prior to pyloric ligation (reference value: 0%); type: functional; how it was run: as §1
[20] = system: Rattus norvegicus; experiment: Antisecretory activity in 5-hrs pyloric ligated rat assessed as volume of gastric secretion at 100 mg/kg, po administered 2 hrs prior to pyloric ligation measured per 100 gm of tissue (reference value: 4.05 +/- 0.21 ml); type: functional, Stomach; how it was run: as §1
[21] = system: Rattus norvegicus; experiment: Antisecretory activity in 5-hrs pyloric ligated rat assessed as inhibition of total acid output at 100 mg/kg, po administered 2 hrs prior to pyloric ligation (reference value: 0%); type: functional; how it was run: as §1
[22] = system: Canis familiaris; experiment: Antisecretory activity in histamine-stimulated dog assessed as pH of gastric contents at 3.1 mg/kg, po administered 18 and 2 hrs prior to histamine challenge (reference value: 1 no-unit); type: functional, Canis lupus familiaris, Stomach
[23] = system: Canis familiaris; experiment: Antisecretory activity in histamine-stimulated dog assessed as inhibition of total acid output at 12.5 mg/kg, po administered 18 and 2 hrs prior to histamine challenge (reference value: 0%); type: functional; conditions: Canis lupus familiaris
[24] = system: Canis familiaris; experiment: Antisecretory activity in histamine-stimulated dog assessed as pH of gastric contents at 12.5 mg/kg, po administered 18 and 2 hrs prior to histamine challenge (reference value: 1 no-unit); type: functional, Canis lupus familiaris, Stomach
[25] = system: Rattus norvegicus; experiment: Antisecretory activity in po dosed 5-hrs pyloric ligated rat assessed as decrease in volume of gastric secretions administered 2 hrs prior to pyloric ligation; type: functional, organism-based; conditions: Stomach; how it was run: as §1
[26] = system: Canis familiaris; experiment: Antisecretory activity in histamine-stimulated dog assessed as inhibition of total acid output at 6.2 mg/kg, po administered 18 and 2 hrs prior to histamine challenge (reference value: 0%); type: functional; conditions: Canis lupus familiaris
[27] = system: Rattus norvegicus; experiment: Antisecretory activity in 5-hrs pyloric ligated rat assessed as volume of gastric secretion at 25 mg/kg, po administered 2 hrs prior to pyloric ligation measured per 100 gm of tissue (reference value: 4.05 +/- 0.21 ml); type: functional, Stomach; how it was run: as §1
[28] = system: Rattus norvegicus; experiment: Antisecretory activity in 5-hrs pyloric ligated rat assessed as pH of gastric contents at 25 mg/kg, po administered 2 hrs prior to pyloric ligation measured after 1 hr (reference value: 1.07 +/- 0.01 no-unit); type: functional, Stomach; how it was run: as §1
[29] = species on record: Mus musculus; experiment: Anticholinergic activity in mouse assessed as induction of mydriasis; type: functional, organism-based
[30] = system: Canis familiaris; experiment: Antisecretory activity in histamine-stimulated dog assessed as pH of gastric contents at 6.2 mg/kg, po administered 18 and 2 hrs prior to histamine challenge (reference value: 1 no-unit); type: functional, Canis lupus familiaris, Stomach
[31] = system: Rattus norvegicus; experiment: Antisecretory activity in 5-hrs pyloric ligated rat assessed as pH of gastric contents at 12.5 mg/kg, po administered 2 hrs prior to pyloric ligation measured after 1 hr (reference value: 1.07 +/- 0.01 no-unit); type: functional, Stomach; how it was run: as §1
[32] = system: Canis familiaris; experiment: Antisecretory activity in histamine-stimulated dog assessed as volume of gastric secretion at 1.6 mg/kg, po administered 18 and 2 hrs prior to histamine challenge measured per 15 mins (reference value: 14.7 ml); type: functional, Canis lupus familiaris, Stomach
[33] = system: Heart; experiment: Anticholinergic activity in guinea pig auricle assessed as carbamylcholine-induced depression of heart rate after 5 mins; type: functional, tissue-based; conditions: Cavia porcellus
How it was run: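 Isolated guinea pig auricles in Krebs-Henseleit solution at 35 °C. Compound dissolved in Me2SO-H2O, added to the bath, and left on the tissue for 5 min. Read-out was the dose-related carbamylcholine-induced fall in spontaneous heart rate.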

[34] = system: Canis familiaris; experiment: Antisecretory activity in histamine-stimulated dog assessed as pH of gastric contents at 1.6 mg/kg, po administered 18 and 2 hrs prior to histamine challenge (reference value: 1 no-unit); type: functional, Canis lupus familiaris, Stomach
[35] = system: Canis familiaris; experiment: Antisecretory activity in histamine-stimulated dog assessed as inhibition of total acid output at 25 mg/kg, po administered 18 and 2 hrs prior to histamine challenge (reference value: 0%); type: functional; conditions: Canis lupus familiaris
[36] = system: Rattus norvegicus; experiment: Antisecretory activity in 5-hrs pyloric ligated rat assessed as volume of gastric secretion at 12.5 mg/kg, po administered 2 hrs prior to pyloric ligation measured per 100 gm of tissue (reference value: 4.05 +/- 0.21 ml); type: functional, Stomach; how it was run: as §1
[37] = system: Trachea; experiment: Anticholinergic activity in guinea pig trachea assessed as carbamylcholine-induced constriction at 10 uM; type: functional, tissue-based; conditions: Cavia porcellus
How it was run: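 Guinea pig trachea set up in the same bath system as the auricle preparation. Compound in Me2SO-H2O was added to the bath at 10^-5 M. Read-out was the dose-related response to carbamylcholine.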

[38] = system: Canis familiaris; experiment: Antisecretory activity in histamine-stimulated dog assessed as inhibition of total acid output at 1.6 mg/kg, po administered 18 and 2 hrs prior to histamine challenge (reference value: 0%); type: functional; conditions: Canis lupus familiaris

## Cc1c2c(c(C)n1C(C)C)C(C)(C(N)=O)CC2(C)C (stereo unspecified)
[1]
  pH: 1.8

## Cc1ccccc1-n1c(C)c2c(c1C)C(C)(C(N)=O)CC2(C)C (stereo unspecified)
[1]
  pH: 1

## Cc1c2c(c(C)n1Cc1ccccc1)C(C)(C(N)=O)CC2(C)C (stereo unspecified)
[1]
  pH: 1

## Cc1c2c(c(C)n1-c1cccc(Cl)c1)C(C)(C(N)=O)CC2(C)C (stereo unspecified)
[1]
  pH: 1.1

## Cc1cccc(-n2c(C)c3c(c2C)C(C)(C(N)=O)CC3(C)C)c1 (stereo unspecified)
[1]
  pH: 1.2

## Cc1c2c(c(C)n1-c1ccccc1)C(C)(C(N)=O)CC2(C)C (stereo unspecified)
[2]
  Activity: 1.66 mL
[3]
  inhibition: Dose-dependent effect
[4]
  inhibition: Active
[5]
  Activity: 3.8 mL
[6]
  Activity: Dose-dependent effect
[7]
  inhibition: Dose-dependent effect
[8]
  Activity: Dose-dependent effect
[9]
  inhibition in vivo at 3.1 mg/kg: 84%
[10]
  inhibition in vivo at 50 mg/kg: 75%
[11]
  pH: 6.7
[12]
  Activity: 4.8 mL
[13]
  pH: 6.2
[14]
  inhibition: Dose-dependent effect
[15]
  inhibition in vivo at 12.5 mg/kg: 41%
[16]
  Activity: 2.4 mL
[17]
  pH: 3.28
[18]
  Activity: 2 mL
[19]
  inhibition in vivo at 25 mg/kg: 52%
[20]
  Activity: 1.19 mL
[21]
  inhibition in vivo at 100 mg/kg: 100%
[22]
  pH: 1.8
[23]
  inhibition in vivo at 12.5 mg/kg: 88%
[24]
  pH: 4.7
[25]
  inhibition: Dose-dependent effect
[26]
  inhibition in vivo at 6.2 mg/kg: 95%
[27]
  Activity: 2.16 mL
[28]
  pH: 1.83
[29]
  Activity: inactive
[30]
  pH: 3.9
[31]
  pH: 1.34
[32]
  Activity: 11.9 mL
[33]
  Activity: inactive
[34]
  pH: 1.2
[35]
  inhibition in vivo at 25 mg/kg: 93%
[36]
  Activity: 2.66 mL
[37]
  Activity: inactive
[38]
  inhibition in vivo at 1.6 mg/kg: 49%

## Cc1c2c(c(C)n1CC1CC1)C(C)(C(N)=O)CC2(C)C (stereo unspecified)
[1]
  pH: 5.1

## Cc1c2c(c(C)n1C)C(C)(C(N)=O)CC2(C)C (stereo unspecified)
[1]
  pH: 4.2

## Cc1c2c(c(C)n1-c1ccc(F)cc1)C(C)(C(N)=O)CC2(C)C (stereo unspecified)
[1]
  pH: 1.4

## CN/C(=N\CCSCc1nc[nH]c1C)NC#N [CIMETIDINE]
[1]
  pH: 2.1

## Cc1c2c(c(C)n1C1CCC1)C(C)(C(N)=O)CC2(C)C (stereo unspecified)
[1]
  pH: 2.2

## CCCn1c(C)c2c(c1C)C(C)(C(N)=O)CC2(C)C (stereo unspecified)
[1]
  pH: 5.3

## Cc1c2c(c(C)n1-c1ccccc1Cl)C(C)(C(N)=O)CC2(C)C (stereo unspecified)
[1]
  pH: 1.1

## Cc1c2c(c(C)n1C1CCCC1)C(C)(C(N)=O)CC2(C)C (stereo unspecified)
[1]
  pH: 1.3

## Cc1ccc(-n2c(C)c3c(c2C)C(C)(C(N)=O)CC3(C)C)cc1 (stereo unspecified)
[1]
  pH: 1.1

## CCn1c(C)c2c(c1C)C(C)(C(N)=O)CC2(C)C (stereo unspecified)
[1]
  pH: 4.8

## Cc1c2c(c(C)n1C1CC1)C(C)(C(N)=O)CC2(C)C (stereo unspecified)
[1]
  pH: 3.7

## Cc1c2c(c(C)n1-c1ccc(Cl)cc1)C(C)(C(N)=O)CC2(C)C (stereo unspecified)
[1]
  pH: 1.2

## Cc1[nH]c(C)c2c1C(C)(C)CC2(C)C(N)=O (stereo unspecified)
[1]
  pH: 1.4

## CCCCn1c(C)c2c(c1C)C(C)(C(N)=O)CC2(C)C (stereo unspecified)
[1]
  pH: 2.5
